The subject of assay [1] is CLP-induced septic BALB/c mice. Put plainly: CLP-induced sepsis in mice. The format is in vivo, mouse. The method in brief:
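Male BALB/c mice, eight weeks old, 18–25 g, acclimatized 3 days, then anesthetized with xylazine 8 mg/kg plus ketamine 100 mg/kg. CLP was done under aseptic conditions; sham mice had the same surgery without CLP. Within 1 h post-surgery mice got test compound 5 mg/kg, DXM 10 mg/kg or 0.9% saline i.p. Survival was followed 72 h and clinical scoring done at 24 h. A separate cohort gave blood and organs at 12 h for cytokines.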

The next assay concerns E. coli ATCC 25922. The experiment in a line: Time-kill assay. The format is cell-based, Escherichia coli. The settings on record: meropenem 0.015 μmol/L; not completely eradicated within this time; n=3. The procedure, abridged: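 E. coli ATCC 25922 was exposed to test compound at several concentrations and sampled over incubation time. Viable CFU were counted by the spread plate method. Normal saline served as negative control and meropenem as positive control.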

Assay [2] has as its system Escherichia coli ATCC 25922. The experiment in a line: MIC, two-fold dilution, E. coli. The format is cell-based. The settings on record: meropenem as positive control, E. coli ATCC 25922.
Where [3] appears, read: serum and lung, HR-CATH2 5 mg/kg or DXM 10 mg/kg i.p., 12 h post-surgery.

As for `C[C@@H]1C[C@H]2[C@@H]3CCC4=CC(=O)C=C[C@]4(C)[C@@]3(F)[C@@H](O)C[C@]2(C)[C@@]1(O)C(=O)CO` [DXM, dexamethasone], in assay [1] (24 h after CLP, DXM 10 mg/kg i.p.), the Clinical scores result was “reduced clinical scores”. Besides, the Survival result in assay [1] (72 h after CLP, DXM 10 mg/kg i.p., n=10 per group) was “markedly improved survival”. Also, the Histopathological tissue injury result in assay [1] (lung, kidney, liver, H&E, HR-CATH2 5 mg/kg or DXM 10 mg/kg i.p. at 1 h after CLP, 12 h post-surgery) is given as “significantly alleviated tissue injury”. In addition, the MPO activity entry in assay [1] (lung, HR-CATH2 5 mg/kg or DXM 10 mg/kg i.p., 12 h post-surgery) is reported as “significantly attenuated”. Besides, in assay [1] (setting [3]), the IL-1β concentration entry is “significantly attenuated”, the IL-6 concentration entry is on record as “significantly attenuated”, the MCP-1 concentration result was “significantly attenuated” and the TNF-α concentration result is on record as “significantly attenuated”.

Turning to `C[C@@H](O)[C@H]1C(=O)N2C(C(=O)O)=C(S[C@@H]3CN[C@H](C(=O)N(C)C)C3)[C@H](C)[C@H]12` [meropenem], the “Time to complete eradication of E. coli” value in the assay with E. coli ATCC 25922 was over 180 min. The “MIC (positive control)” value in assay [2] stood at 0.015 mol/L.

The values above are taken from article PMC13647048 (Zoological Research, 2026).
